5 molecules from ChEMBL document CHEMBL1649301, “Polyamine transport as a target for treatment of Pneumocystis pneumonia” (Antimicrob Agents Chemother, 2009) can be followed below.

The source made the active and inactive calls. The calls are words filed in the database; no cut-off is given here.

Series [1] in a line: Ratio of IC50 for polyamine uptake in CHO-MG cells to IC50 for polyamine transporter expressed in CHO cells.
The test system of the next series is CHO-MG. Briefly: Inhibition of polyamine uptake in CHO-MG cells. It counts as functional, cell-based. Conditions: Cricetulus griseus.
Series [2] is described as follows: Cytotoxicity against Sprague-Dawley rat alveolar macrophages assessed as cell viability at 2 mM after 3 hrs by trypan blue exclusion assay. It counts as cell-based, Macrophage. Conditions: for Activity: macrophage, 3 h, 2000 µM. The gist of the method: (§1)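 Alveolar macrophages from normal rats (10⁶ per well) were kept in serum-free DMEM with compound for 3 h. They were then stained with 0.4% trypan blue, and unstained viable cells were counted.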

Series [3] has as its system Pneumocystis carinii. Nature of the series: Antimicrobial activity against Pneumocystis carinii infected in Sprague-Dawley rat assessed as effect on foamy exudates in alveoli at 0.5 mg/kg, intranasally every 2 days 28 days after infection for 21 days. It is filed as functional, organism-based. More on the design: dose 0.5 mg/kg. Put shortly: (§2)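 Female Sprague-Dawley rats (~120 g) were immunosuppressed with dexamethasone at 1.8 mg/liter in drinking water. After 1 week they received a transtracheal inoculum of 7.5 × 10⁶ trophic forms, plus penicillin i.m. weekly. From infection day 28, they were given 50 μl of a 1 mM solution intranasally every 2 days. After 21 days, lungs were fixed in 4% paraformaldehyde, and paraffin sections were H&E-stained and examined by light microscopy. Inflammation was graded 0–5.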

Series [4] concerns Pneumocystis carinii. Briefly: Antimicrobial activity against Pneumocystis carinii infected in Sprague-Dawley rat assessed as reduction of number of apoptotic alveolar macrophages at 0.5 mg/kg, intranasally every 2 days 28 days after infection for 21 days. It is filed as functional. Put shortly:
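Lung sections came from infected, dexamethasone-treated rats given 50 μl of 1 mM intranasally every 2 days for 21 days from day 28. Sections were digested with proteinase K (20 μg/ml, room temperature, 10 min), then TdT/fluorescein-12-dUTP labelled (37°C, 1 h) and DAPI-mounted. Apoptotic macrophage percentage was taken as TUNEL+/DAPI+ cells over 10 random 100× fields per slide.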

Series [5] has as its system Pneumocystis carinii. Briefly: Antimicrobial activity against Pneumocystis carinii infected in Sprague-Dawley rat assessed as effect on alveolar structure at 0.5 mg/kg, intranasally every 2 days 28 days after infection for 21 days. It is filed as functional, organism-based. More on the design: dose 0.5 mg/kg. Put shortly:
as §2

In series [6] the test system is Pneumocystis carinii. Nature of the series: Antimicrobial activity against Pneumocystis carinii infected in Sprague-Dawley rat assessed as increase of host survival time at 0.5 mg/kg, intranasally every 2 days 28 days after infection. It counts as functional. The gist of the method:
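Female Sprague-Dawley rats (~120 g) were immunosuppressed with dexamethasone 1.8 mg/liter in drinking water. One week later they were inoculated transtracheally with 7.5 × 10⁶ trophic forms, with weekly intramuscular penicillin. From infection day 28, rats received 50 μl of a 1 mM solution intranasally every 2 days (7–8 rats/group), alongside untreated infected and uninfected controls. Survival was followed to day 84 and compared by Kaplan-Meier/log-rank.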

Series [7] deals with Pneumocystis carinii. Nature of the series: Antimicrobial activity against Pneumocystis carinii infected in Sprague-Dawley rat assessed as reduction of inflammatory cell infiltration at 0.5 mg/kg, intranasally every 2 days 28 days after infection for 21 days. It is filed as functional, organism-based. More on the design: dose 0.5 mg/kg. The gist of the method:
as §2

Series [8] is described as follows: Inhibition of polyamine transporter expressed in CHO cells. It is filed as cell-based.
Series [9] deals with Pneumocystis carinii. Briefly: Antimicrobial activity against Pneumocystis carinii infected in Sprague-Dawley rat assessed as reduction of organism burden in lungs at 0.5 mg/kg, intranasally every 2 days 28 days after infection for 21 days. It is filed as functional, organism-based. Set-up: dose 0.5 mg/kg. The gist of the method: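 The dexamethasone-immunosuppressed, P. carinii-infected female Sprague-Dawley rats were dosed intranasally with 50 μl of a 1 mM solution every 2 days from infection day 28, for 21 days. Cysts were counted in paraffin lung sections stained with modified Grocott's methenamine silver, and burden was graded on a 0–4 scale.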

The nature of series [10]: Cytotoxicity against Sprague-Dawley rat alveolar macrophages assessed as cell viability at 0.4 mM after 3 hrs by trypan blue exclusion assay. It counts as cell-based, Macrophage. Conditions: read-out: Activity. The gist of the method:
as §1

Series [11] relates to Pneumocystis carinii. Nature of the series: Antimicrobial activity against Pneumocystis carinii infected in Sprague-Dawley rat assessed as reduction of inflammation at 0.5 mg/kg, intranasally every 2 days 28 days after infection for 21 days. It counts as functional, organism-based. More on the design: dose 0.5 mg/kg. Put shortly: as §2
For series [12], the system named is Pneumocystis carinii. Briefly: Antimicrobial activity against Pneumocystis carinii infected in Sprague-Dawley rat assessed as reduction of alveolar septum thickness at 0.5 mg/kg, intranasally every 2 days 28 days after infection for 21 days. It is filed as functional, organism-based. More on the design: dose 0.5 mg/kg. The gist of the method:
as §2

Series [13] concerns Pneumocystis carinii. Briefly: Antimicrobial activity against Pneumocystis carinii infected in Sprague-Dawley rat assessed as increase of open alveolar space at 0.5 mg/kg, intranasally every 2 days 28 days after infection for 21 days. It is filed as functional, organism-based. Set-up: dose 0.5 mg/kg. Put shortly:
as §2

Series [14] deals with Pneumocystis carinii. Nature of the series: Antimicrobial activity against Pneumocystis carinii infected in Sprague-Dawley rat assessed as reduction of foamy exudates in alveoli at 0.5 mg/kg, intranasally every 2 days 28 days after infection for 21 days. It counts as functional, organism-based. Set-up: dose 0.5 mg/kg. The gist of the method: as §2

Consider `Cl.NCCCCNCCCCNCc1ccc(CNCCCCNCCCCN)cc1`, for which the “Ratio IC50” value in [1] is given as 677. Moreover, the IC50 amounted to 50.2 µM in the series on CHO-MG and 0.074 µM in series [8]. For the same molecule, the Activity result in [2] is recorded as “Non-toxic”. The outcome in the series on Pneumocystis carinii [3], with Pneumocystis carinii [4] and in the series on Pneumocystis carinii [5] was inactive. In addition, in the series with Pneumocystis carinii [6], the Survival was found to be 84 days. In addition, the result in the series on Pneumocystis carinii [7] and with Pneumocystis carinii [9] was Active.

In the case of `NCCCCNCCCCNCc1c2ccccc2cc2ccccc12`, the viability at 3 h, 400 µM in [10] was under 16%. The molecule also gave a half-maximal inhibitory concentration (IC50) in [8] of 0.45 µM.

As to `Cl.NCCCCNCCCCNCc1c2ccccc2c(CNCCCCNCCCCN)c2ccccc12`, in [1], the “Ratio IC50” value is over 2222. In addition, the IC50 in the series on CHO-MG is over 100 µM; in series [8] it was 0.045 µM. The result with Pneumocystis carinii [11], in the series on Pneumocystis carinii [12], with Pneumocystis carinii [13], with Pneumocystis carinii [9] and in the series on Pneumocystis carinii [14] was Active. In addition, the Activity entry is “Non-toxic” in series [2] and 80% in the series with Pneumocystis carinii [4]. Also, in the series on Pneumocystis carinii [6], the Survival worked out at 84 days.

Regarding `Cl.Cl.NCCCCNCc1c2ccccc2cc2ccccc12`, the “Ratio IC50” value in series [1] is reported as 1. Moreover, the viability at 3 h, 400 µM in series [10] was under 16%. In series [8], this molecule had an IC50 of 7.7 µM.

Consider `NCCCCNCCCCNCCCCNCc1c2ccccc2cc2ccccc12`, for which the half-inhibitory concentration (IC50) stood at 33.2 µM in the series with CHO-MG and 10.6 µM in series [8]. In addition, the viability at 3 h, 2000 µM in [2] (Sprague-Dawley, alveolar macrophages, read-out: Activity) came to 42%. Besides, the viability at 3 h, 400 µM in series [10] is 88%.
